From ChEMBL document CHEMBL4732017, “Discovery, affinity maturation and multimerization of small molecule ligands against human tyrosinase and tyrosinase-related protein 1” (RSC Med Chem, 2021)
Active and inactive are the calls of the source. The rule behind the calls is not given here.

What was measured:
[1] = molecular target: T1, Tyrosinase (Homo sapiens) (UniProt P14679); test: Binding affinity to human tyrosinase at 50 uM at pH 6.8 by enzymatic assay
T1 sequence (whole entry): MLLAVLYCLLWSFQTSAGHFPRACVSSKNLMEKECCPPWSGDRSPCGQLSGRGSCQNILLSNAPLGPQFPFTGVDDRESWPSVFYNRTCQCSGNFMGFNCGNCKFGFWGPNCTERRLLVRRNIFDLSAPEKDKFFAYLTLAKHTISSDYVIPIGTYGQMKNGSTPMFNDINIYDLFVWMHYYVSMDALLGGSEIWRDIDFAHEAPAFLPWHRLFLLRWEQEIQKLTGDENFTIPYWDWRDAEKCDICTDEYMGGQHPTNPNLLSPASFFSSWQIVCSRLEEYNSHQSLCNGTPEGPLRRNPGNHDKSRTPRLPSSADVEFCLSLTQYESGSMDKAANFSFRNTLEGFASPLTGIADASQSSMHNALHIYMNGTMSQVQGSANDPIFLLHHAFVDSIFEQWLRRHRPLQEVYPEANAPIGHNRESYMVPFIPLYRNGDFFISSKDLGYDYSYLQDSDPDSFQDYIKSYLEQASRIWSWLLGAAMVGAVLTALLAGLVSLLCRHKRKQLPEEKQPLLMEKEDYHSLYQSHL
Summary of the method: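 Human tyrosinase intramelanosomal domain (residues 19–456), 200 nM, with 1 mM L-DOPA and 4 mM MBTH in PBS pH 6.8 with 1% DMSO at 25 °C. Dopaquinone-MBTH absorbance at 490–510 nm is recorded over 10 min, in duplicate, and the OD–time slope is taken by linear regression. Single-point tests use a fixed 50 µM inhibitor. IC50 comes from fitting the slope against inhibitor concentration.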

[2] = molecular target: T1, Tyrosinase (Homo sapiens); test: Binding affinity to human tyrosinase up to 100 uM by ELISA; conditions: dose microM <=100
Summary of the method: (§1)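 Wells are coated overnight at 4 °C with 100 nM hTYR or hTYRP1 in PBS and blocked with 4% milk-PBS for 30–45 min. A serial dilution of fluorescein-ligand conjugate is added for 45 min in the dark. Detection uses 200 nM anti-fluorescein IgG, then protein A-HRP (1:1000), each for 45 min with washes between. Absorbance is read at 450 and 620 nm, and values are fitted.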

[3] = molecular target: 5,6-dihydroxyindole-2-carboxylic acid oxidase (Homo sapiens) (UniProt P17643); test: Binding affinity to human tyrosinase related protein 1 up to 100 uM by ELISA; conditions: dose microM <=100; summary of the method: as §1
[4] = molecular target: T1, Tyrosinase (Homo sapiens); test: Binding affinity to human tyrosinase expressed in mouse B16F10 cells at 10 uM by fluorophore based flow cytometry assay; conditions: B16-F10
[5] = molecular target: 5,6-dihydroxyindole-2-carboxylic acid oxidase (Homo sapiens) (UniProt P17643); test: Binding affinity to human tyrosinase related protein 1 expressed in mouse B16F10 cells at 10 uM by fluorophore based flow cytometry assay; conditions: B16-F10
[6] = molecular target: 5,6-dihydroxyindole-2-carboxylic acid oxidase (Homo sapiens) (UniProt P17643); test: Binding affinity to human tyrosinase related protein 1 up to 10 uM by fluorescence polarization analysis; conditions: dose microM <=10
Summary of the method: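 hTYRP1 intramelanosomal domain (residues 25–471) is serially diluted 1:1 and incubated with 50 nM fluorescein-conjugated ligand in PBS pH 7.4. Fluorescence anisotropy is read in triplicate and anisotropy values are fitted against protein concentration.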

Chain of 5,6-dihydroxyindole-2-carboxylic acid oxidase (Homo sapiens) (P17643 whole entry, the tested form may be a part): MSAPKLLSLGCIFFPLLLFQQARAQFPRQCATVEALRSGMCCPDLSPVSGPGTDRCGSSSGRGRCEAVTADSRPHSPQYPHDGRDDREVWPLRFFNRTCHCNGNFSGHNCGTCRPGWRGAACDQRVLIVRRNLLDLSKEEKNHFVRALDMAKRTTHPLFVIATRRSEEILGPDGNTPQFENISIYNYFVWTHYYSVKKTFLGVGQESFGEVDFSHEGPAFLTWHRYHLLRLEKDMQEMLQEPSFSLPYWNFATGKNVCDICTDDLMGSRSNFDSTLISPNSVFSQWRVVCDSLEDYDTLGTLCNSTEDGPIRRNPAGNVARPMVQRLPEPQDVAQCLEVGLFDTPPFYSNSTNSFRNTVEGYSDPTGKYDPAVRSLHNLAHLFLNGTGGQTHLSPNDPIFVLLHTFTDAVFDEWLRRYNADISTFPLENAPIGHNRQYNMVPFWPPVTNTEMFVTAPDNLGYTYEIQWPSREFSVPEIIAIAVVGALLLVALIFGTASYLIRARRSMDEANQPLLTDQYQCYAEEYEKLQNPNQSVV

Structure (SMILES): CN(C)c1ccc(CC(=O)N[C@@H](CCC(N)=O)C(=O)NCc2cccc(N3CCOCC3)c2)cc1
- Activity [1]: Active

Structure (SMILES): CN(C)c1ccc(CC(=O)N[C@@H](CCC(N)=O)C(=O)NCc2ccccc2N2CCCC2)cc1
- Activity [1]: Active

Structure (SMILES): CN(C)c1ccc(CC(=O)N[C@H](CCC(N)=O)C(=O)N2CCCN(c3ccc(F)cc3)CC2)cc1
- Activity [1]: Active

Structure (SMILES): N=C(N)NCCC[C@@H](NC(=O)[C@@H](CC(=O)O)NC(=O)[C@H](CCCCNC(=O)CCCCCNC(=O)CCCCn1cc(CCCC(=O)Nc2nc(-c3ccc(O)cc3O)cs2)nn1)NC(=O)CCCCCNC(=O)CCCCn1cc(CCCC(=O)Nc2nc(-c3ccc(O)cc3O)cs2)nn1)C(=O)N[C@H](CC(=O)O)C(=O)NCCCCCC(=O)NC(CSC1CC(=O)N(c2ccc3c(c2)C(=O)OC32c3ccc(O)cc3Oc3cc(O)ccc32)C1=O)C(=O)O (single isomer, unassigned)
- Activity [2]: Active
- Activity [3]: Active
- Activity [4]: Active
- Activity [5]: Active

Structure (SMILES): CN(C)c1ccc(CC(=O)N[C@H](CCC(N)=O)C(=O)NCc2ccccc2N2CCCC2)cc1
- Activity [1]: Active

Structure (SMILES): CN(C)c1ccc(CC(=O)N[C@H](CCC(=O)NCCCCC(NC(=S)Nc2cccc3c2C(=O)OC32c3ccc(O)cc3Oc3cc(O)ccc32)C(=O)O)C(=O)NCc2ccccc2N2CCCC2)cc1 (stereo not given in full)
- Activity [6]: Active

Structure (SMILES): CN(C)c1ccc(CC(=O)N[C@@H](CCC(=O)NCCCCC(NC(=S)Nc2cccc3c2C(=O)OC32c3ccc(O)cc3Oc3cc(O)ccc32)C(=O)O)C(=O)NCc2ccccc2N2CCCC2)cc1 (stereo not given in full)
- Activity [6]: Active

Structure (SMILES): N=C(N)NCCC[C@@H](NC(=O)[C@@H](CC(=O)O)NC(=O)CCCCn1cc(CCCC(=O)Nc2nc(-c3ccc(O)cc3O)cs2)nn1)C(=O)N[C@H](CC(=O)O)C(=O)NCCCCCC(=O)NC(CSC1CC(=O)N(c2ccc3c(c2)C(=O)OC32c3ccc(O)cc3Oc3cc(O)ccc32)C1=O)C(=O)O (single isomer, unassigned)
- Activity [2]: Active
- Activity [3]: Active
- Activity [4]: Active
- Activity [5]: Active

Structure (SMILES): N=C(N)NCCC[C@@H](NC(=O)[C@@H](CC(=O)O)NC(=O)[C@H](CCCCNC(=O)[C@H](CCCCNC(=O)CCCCCNC(=O)CCCCn1cc(CCCC(=O)Nc2nc(-c3ccc(O)cc3O)cs2)nn1)NC(=O)CCCCCNC(=O)CCCCn1cc(CCCC(=O)Nc2nc(-c3ccc(O)cc3O)cs2)nn1)NC(=O)[C@H](CCCCNC(=O)CCCCCNC(=O)CCCCn1cc(CCCC(=O)Nc2nc(-c3ccc(O)cc3O)cs2)nn1)NC(=O)CCCCCNC(=O)CCCCn1cc(CCCC(=O)Nc2nc(-c3ccc(O)cc3O)cs2)nn1)C(=O)N[C@H](CC(=O)O)C(=O)NCCCCCC(=O)N[C@@H](CSC1CC(=O)N(c2ccc3c(c2)C(=O)OC32c3ccc(O)cc3Oc3cc(O)ccc32)C1=O)C(=O)O (stereo not given in full)
- Activity [2]: Active
- Activity [3]: Active
- Activity [4]: Active
- Activity [5]: Active

Structure (SMILES): CN(C)c1ccc(CC(=O)N[C@H](CCC(N)=O)C(=O)NCc2cccc(N3CCOCC3)c2)cc1
- Activity [1]: Active

Structure (SMILES): CN(C)c1ccc(CC(=O)N[C@@H](CCC(N)=O)C(=O)N2CCCN(c3ccc(F)cc3)CC2)cc1
- Activity [1]: Active
